Source: ChEMBL document CHEMBL1255475, “Mutant prevention concentrations of four carbapenems against gram-negative rods” (2010)
In brackets after ≈: the same amount, converted by molar mass.

Tests used:
Type in all cases: functional
[1] = system: Escherichia coli; assay: Antibacterial activity against beta-lactamase-negative Escherichia coli E345 incubated up to 7 days by agar dilution method; conditions: E345, 168 h
[2] = system: Klebsiella pneumoniae; assay: Antibacterial activity against beta-lactamase-positive ESBL-negative Klebsiella pneumoniae E477 incubated up to 7 days by agar dilution method; conditions: E477, 168 h
[3] = system: Klebsiella pneumoniae; assay: Antibacterial activity against beta-lactamase-positive ESBL-negative Klebsiella pneumoniae E507 incubated up to 7 days by agar dilution method; conditions: E507, 168 h
How it was run: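 MPC determination: overnight cultures on blood trypticase soy agar at 35°C in air were resuspended in 0.9% saline, and CFU were counted on drug-free Mueller-Hinton agar. […] Growth was retested by agar dilution to confirm mutants. MPC was the lowest concentration preventing resistant-mutant growth.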

[4] = system: Escherichia coli; assay: Antibacterial activity against beta-lactamase-positive ESBL-negative Escherichia coli E412 incubated up to 7 days by agar dilution method; conditions: E412, 168 h
How it was run: (§1)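 MIC by CLSI agar dilution, with quality-control strains in each run. Beta-lactamase status was set by 30 μg cefazolin Kirby-Bauer disk diffusion. ESBL status was set by cefotaxime and ceftazidime disks (30 μg) with and without clavulanic acid (10 μg).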

[5] = system: Escherichia coli; assay: Antibacterial activity against beta-lactamase-positive ESBL-negative Escherichia coli E415 incubated up to 7 days by agar dilution method; conditions: E415, 168 h; how it was run: as §1
[6] = system: Escherichia coli; assay: Antibacterial activity against beta-lactamase-positive ESBL-negative Escherichia coli E437 incubated up to 7 days by agar dilution method; conditions: E437, 168 h; how it was run: as §1
[7] = system: Escherichia coli; assay: Antibacterial activity against beta-lactamase-negative Escherichia coli E424 […] by agar dilution method
[8] = system: Escherichia coli; assay: Antibacterial activity against beta-lactamase-positive ESBL-positive Escherichia coli E459 incubated up to 7 days by agar dilution method; conditions: E459, 168 h; how it was run: as §1
[9] = system: Escherichia coli; assay: Antibacterial activity against beta-lactamase-positive ESBL-positive Escherichia coli E465 incubated up to 7 days by agar dilution method; conditions: E465, 168 h; how it was run: as §1
[10] = system: Klebsiella pneumoniae; assay: Antibacterial activity against beta-lactamase-negative Klebsiella pneumoniae E357 incubated up to 7 days by agar dilution method; conditions: E357, 168 h
[11] = system: Acinetobacter baumannii; assay: Antibacterial activity against Acinetobacter baumannii A898 assessed as mutant prevention concentration after overnight incubation
[12] = system: Acinetobacter baumannii; assay: Antibacterial activity against Acinetobacter baumannii A929 assessed as mutant prevention concentration after overnight incubation
[13] = system: Acinetobacter baumannii; assay: Antibacterial activity against Acinetobacter baumannii A891 assessed as mutant prevention concentration after overnight incubation
[14] = system: Acinetobacter baumannii; assay: Antibacterial activity against Acinetobacter baumannii A894 assessed as mutant prevention concentration after overnight incubation
[15] = system: Klebsiella pneumoniae; assay: Antibacterial activity against beta-lactamase-negative Klebsiella pneumoniae E418 assessed as mutant prevention concentration after overnight incubation
How it was run: (§2)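 Overnight growth on blood trypticase soy agar (35°C, air) was resuspended in 0.9% saline and counted on drug-free Mueller-Hinton agar. […] Colonies were retested by agar dilution to confirm mutants. MPC was the lowest concentration preventing resistant-mutant growth.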

[16] = system: Klebsiella pneumoniae; assay: Antibacterial activity against beta-lactamase-positive ESBL-negative Klebsiella pneumoniae E509 assessed as mutant prevention concentration after overnight incubation; how it was run: as §2
[17] = system: Klebsiella pneumoniae; assay: Antibacterial activity against beta-lactamase-positive ESBL-positive Klebsiella pneumoniae E475 assessed as mutant prevention concentration after overnight incubation; how it was run: as §2
[18] = system: Klebsiella pneumoniae; assay: Antibacterial activity against beta-lactamase-positive ESBL-negative Klebsiella pneumoniae E479 assessed as mutant prevention concentration after overnight incubation; how it was run: as §2
[19] = system: Klebsiella pneumoniae; assay: Antibacterial activity against beta-lactamase-positive ESBL-negative Klebsiella pneumoniae E477 assessed as mutant prevention concentration after overnight incubation; how it was run: as §2
[20] = system: Klebsiella pneumoniae; assay: Antibacterial activity against beta-lactamase-positive ESBL-positive Klebsiella pneumoniae E453 assessed as mutant prevention concentration after overnight incubation; how it was run: as §2
[21] = system: Klebsiella pneumoniae; assay: Antibacterial activity against beta-lactamase-positive ESBL-positive Klebsiella pneumoniae E457 assessed as mutant prevention concentration after overnight incubation; how it was run: as §2
[22] = system: Klebsiella pneumoniae; assay: Antibacterial activity against beta-lactamase-positive ESBL-negative Klebsiella pneumoniae E507 assessed as mutant prevention concentration after overnight incubation; how it was run: as §2
[23] = system: Pseudomonas aeruginosa; assay: Antibacterial activity against Pseudomonas aeruginosa P319 assessed as mutant prevention concentration after overnight incubation
[24] = system: Pseudomonas aeruginosa; assay: Antibacterial activity against Pseudomonas aeruginosa P334 assessed as mutant prevention concentration after overnight incubation
[25] = system: Pseudomonas aeruginosa; assay: Antibacterial activity against Pseudomonas aeruginosa P353 assessed as mutant prevention concentration after overnight incubation
[26] = system: Pseudomonas aeruginosa; assay: Antibacterial activity against Pseudomonas aeruginosa P340 assessed as mutant prevention concentration after overnight incubation
[27] = system: Pseudomonas aeruginosa; assay: Antibacterial activity against Pseudomonas aeruginosa P349 assessed as mutant prevention concentration after overnight incubation
[28] = system: Pseudomonas aeruginosa; assay: Antibacterial activity against Pseudomonas aeruginosa P370 assessed as mutant prevention concentration after overnight incubation
[29] = system: Pseudomonas aeruginosa; assay: Antibacterial activity against Pseudomonas aeruginosa P341 assessed as mutant prevention concentration after overnight incubation
[30] = system: Pseudomonas aeruginosa; assay: Antibacterial activity against Pseudomonas aeruginosa P376 assessed as mutant prevention concentration after overnight incubation
[31] = system: Acinetobacter baumannii; assay: Antibacterial activity against Acinetobacter baumannii A912 assessed as mutant prevention concentration after overnight incubation
[32] = system: Acinetobacter baumannii; assay: Antibacterial activity against Acinetobacter baumannii A928 assessed as mutant prevention concentration after overnight incubation
[33] = system: Escherichia coli; assay: Antibacterial activity against beta-lactamase-negative Escherichia coli E344 assessed as mutant prevention concentration after overnight incubation
[34] = system: Escherichia coli; assay: Antibacterial activity against beta-lactamase-negative Escherichia coli E350 assessed as mutant prevention concentration after overnight incubation
[35] = system: Escherichia coli; assay: Antibacterial activity against beta-lactamase-positive ESBL-negative Escherichia coli E415 assessed as mutant prevention concentration after overnight incubation; how it was run: as §2
[36] = system: Escherichia coli; assay: Antibacterial activity against beta-lactamase-positive ESBL-negative Escherichia coli E437 assessed as mutant prevention concentration after overnight incubation; how it was run: as §2
[37] = system: Escherichia coli; assay: Antibacterial activity against beta-lactamase-negative Escherichia coli E425 assessed as mutant prevention concentration after overnight incubation
[38] = system: Escherichia coli; assay: Antibacterial activity against beta-lactamase-positive ESBL-positive Escherichia coli E446 assessed as mutant prevention concentration after overnight incubation; how it was run: as §2
[39] = system: Escherichia coli; assay: Antibacterial activity against beta-lactamase-positive ESBL-positive Escherichia coli E450 assessed as mutant prevention concentration after overnight incubation; how it was run: as §2
[40] = system: Escherichia coli; assay: Antibacterial activity against beta-lactamase-positive ESBL-positive Escherichia coli E459 assessed as mutant prevention concentration after overnight incubation; how it was run: as §2
[41] = system: Escherichia coli; assay: Antibacterial activity against beta-lactamase-positive ESBL-positive Escherichia coli E460 assessed as mutant prevention concentration after overnight incubation; how it was run: as §2
[42] = system: Escherichia coli; assay: Antibacterial activity against beta-lactamase-positive ESBL-positive Escherichia coli E465 assessed as mutant prevention concentration after overnight incubation; how it was run: as §2
[43] = system: Escherichia coli; assay: Antibacterial activity against beta-lactamase-positive ESBL-negative Escherichia coli E483 assessed as mutant prevention concentration after overnight incubation; how it was run: as §2
[44] = system: Klebsiella pneumoniae; assay: Antibacterial activity against beta-lactamase-negative Klebsiella pneumoniae E357 assessed as mutant prevention concentration after overnight incubation
[45] = system: Klebsiella pneumoniae; assay: Antibacterial activity against beta-lactamase-negative Klebsiella pneumoniae E361 assessed as mutant prevention concentration after overnight incubation

C[C@@H](O)[C@H]1C(=O)N2C(C(=O)O)=C(S[C@@H]3CN[C@H](C(=O)N(C)C)C3)[C@H](C)[C@H]12 [MEROPENEM]
MIC [1]: 0.03 µg/mL (≈ 0.0782 µM) | MIC [2]: 2 µg/mL (≈ 5.22 µM) | MIC [3]: 4 µg/mL (≈ 10.4 µM) | MIC [4]: 0.06 µg/mL (≈ 0.156 µM) | MIC [5]: 0.06 µg/mL (≈ 0.156 µM) | MIC [6]: 0.06 µg/mL (≈ 0.156 µM) | MIC [7]: 0.03 µg/mL (≈ 0.0782 µM) | MIC [8]: 0.03 µg/mL (≈ 0.0782 µM) | MIC [9]: 0.06 µg/mL (≈ 0.156 µM) | MIC [10]: 0.03 µg/mL (≈ 0.0782 µM) | MPC [11]: 8 µg/mL | MPC [12]: 4 µg/mL | MPC [13]: 2 µg/mL | MPC [14]: 2 µg/mL | MPC [15]: 0.125 µg/mL | MPC [16]: >64 µg/mL | MPC [17]: 32 µg/mL | MPC [18]: 32 µg/mL | MPC [19]: 8 µg/mL | MPC [20]: 0.5 µg/mL | MPC [21]: 0.125 µg/mL | MPC [22]: >64 µg/mL | MPC [23]: 8 µg/mL | MPC [24]: >4 µg/mL | MPC [25]: 8 µg/mL | MPC [26]: 4 µg/mL | MPC [27]: 16 µg/mL | MPC [28]: >4 µg/mL | MPC [29]: 8 µg/mL | MPC [30]: 16 µg/mL | MPC [31]: 4 µg/mL | MPC [32]: 4 µg/mL | MPC [33]: 0.03 µg/mL | MPC [34]: 0.06 µg/mL | MPC [35]: 0.125 µg/mL | MPC [36]: 0.125 µg/mL | MPC [37]: 0.06 µg/mL | MPC [38]: 0.125 µg/mL | MPC [39]: 0.06 µg/mL | MPC [40]: 0.125 µg/mL | MPC [41]: 0.06 µg/mL | MPC [42]: >1 µg/mL | MPC [43]: 4 µg/mL | MPC [44]: 0.125 µg/mL | MPC [45]: 0.125 µg/mL
